Results: ChEMBL document CHEMBL1138529, “Efficacy, pharmacokinetics, and metabolism of tetrahydroquinoline inhibitors of Plasmodium falciparum protein farnesyltransferase” (Antimicrob Agents Chemother, 2007)

How the values were obtained:
[1] = Permeability from apical to basolateral side in human Caco-2 cells; format: ADME, cell-based; settings: read-out: permeability
[2] = Permeability from basolateral to apical side in human Caco-2 cells; format: ADME, cell-based; settings: read-out: permeability
Method in brief: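 Caco-2 clone TC7 grown on laminin-coated porous inserts and used 19-21 days after seeding; integrity checked by TEER and [3H]mannitol flux. Monolayers equilibrated 30 min at 37°C in HBSS/5 mM HEPES pH 7.4. Compound at 50 μM final added to basolateral donor side. Apical receiver sampled at 60 min, 37°C with shaking; LC/MS; Papp calculated from 60-min concentrations.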

Mus musculus [3] = experiment: Plasma concentration in BALB/c mouse at 50 mg/kg, po; format: ADME, organism-based; design: dose 50 mg/kg, route oral; settings: in vivo
Method in brief: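 Female BALB/c mice, 8-10 weeks, three per group. Single 50 mg/kg oral gavage in 3% EtOH-7% Tween 80-90% normal saline. Plasma collected by tail bleed at set times, frozen at −20°C, acetonitrile-extracted with internal standard, quantified by LC/MS.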

Mus musculus [4] = experiment: Toxicity in BALB/c mouse at 50 mg/kg, po; format: organism-based; design: dose 50 mg/kg, route oral; settings: in vivo
[5] = Metabolic stability in mouse liver microsomes; format: ADME, Microsome
Method in brief: (§1)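 Pooled female liver microsomes at 0.5 mg/ml in 0.1 M potassium phosphate pH 7.4, 3 mM MgCl2, 1 mM EDTA, with NADPH regenerating system (1 mM NADP+, 5 mM glucose-6-phosphate, 1 U/ml G6PDH). Preincubated 10 min at 37°C, then compound added to 1 μM final. Time points quenched with 3 volumes acetonitrile plus internal standard; parent quantified by LC/MS; half-life reported.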

[6] = AUC in BALB/c mouse at 50 mg/kg, po; format: ADME, organism-based; design: dose 50 mg/kg, route oral; settings: plasma
Method in brief: (§2)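 Three female BALB/c mice (lines for mice, 8–10 weeks) or three female Sprague-Dawley rats (10–12 weeks) per group; 50 mg/kg oral gavage in 3% EtOH-7% Tween 80-90% normal saline. Plasma sampled at set times (tail bleed in mice, saphenous vein in rats), extracted with acetonitrile plus internal standard, quantified by LC/MS; AUC as mean of three animals.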

[7] = Cmax in BALB/c mouse at 50 mg/kg, po; format: ADME, organism-based; design: dose 50 mg/kg, route oral; settings: in vivo
Method in brief: (§3)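 50 mg/kg by oral gavage in 3% EtOH-7% Tween 80-90% normal saline to groups of three females (BALB/c mice, 8–10 weeks, tail bleed; Sprague-Dawley rats, 10–12 weeks, saphenous vein). Plasma extracted with acetonitrile/internal standard, LC/MS; means of three animals. Oral elimination half-life depends on absorption rate as well as elimination.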

[8] = Elimination half life in BALB/c mouse at 50 mg/kg, po; format: ADME, organism-based; design: dose 50 mg/kg, route oral; settings: in vivo, read-out: beta t1/2; method in brief: as §3
[9] = Metabolic stability in rat liver microsomes; format: ADME, Microsome; method in brief: as §1
[10] = AUC in Sprague-Dawley rat at 50 mg/kg, po; format: ADME, organism-based; design: dose 50 mg/kg, route oral; settings: plasma; method in brief: as §2
[11] = Cmax in Sprague-Dawley rat at 50 mg/kg, po; format: ADME, organism-based; design: dose 50 mg/kg, route oral; settings: in vivo; method in brief: as §3
[12] = Elimination half life in Sprague-Dawley rat at 50 mg/kg, po; format: ADME, organism-based; design: dose 50 mg/kg, route oral; settings: in vivo, read-out: beta t1/2; method in brief: as §3
Rattus norvegicus = experiment: Toxicity in Sprague-Dawley rat at 50 mg/kg, po; format: organism-based; design: dose 50 mg/kg, route oral; settings: in vivo
Method in brief: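 Female Sprague-Dawley rats, 10-12 weeks, three per group. 50 mg/kg oral gavage in 3% EtOH-7% Tween 80-90% normal saline. Saphenous vein plasma sampled over time, and animals observed for adverse reactions.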

[13] = Inhibition of Plasmodium falciparum protein farnesyltransferase by SPA method
Plasmodium falciparum [14] = experiment: Antiplasmodial activity against Plasmodium falciparum by [3H]hypoxanthine uptake; format: functional; settings: read-out: ED50 (the source's name)
Method in brief: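 Asynchronous P. falciparum (3D7 or K1) in RPMI 1640 with 20% heat-inactivated human A+ plasma, 0.5% parasitemia and 0.5% hematocrit; compound serially diluted, top final 5 μM, 48 h at 37°C under 5% CO2/5% O2/90% N2, then [8-3H]hypoxanthine 0.3 μCi added for 24 h.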

Plasmodium falciparum [15] = experiment: Antiplasmodial activity against chloroquine-sensitive Plasmodium falciparum 3D7 by [3H]hypoxanthine uptake; format: functional; settings: read-out: ED50 (the source's name)
Method in brief: (§4)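 Asynchronous cultures at 0.5% parasitemia and 0.5% hematocrit in RPMI 1640 with 20% heat-inactivated human A+ plasma, exposed to serially diluted inhibitor (top final 5 μM, from DMSO stock) under 5% CO2/5% O2/90% N2 at 37°C for 48 h. [3H]hypoxanthine was then added for 24 h and harvested counts were background-subtracted against DMSO-only controls. ED50 came from linear regression, as the mean of duplicates.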

Plasmodium falciparum [16] = experiment: Antiplasmodial activity against chloroquine-resistant Plasmodium falciparum K1 by [3H]hypoxanthine uptake; format: functional; settings: read-out: ED50 (the source's name); method in brief: as §4

Structure (SMILES)	Papp A→B [1]	Papp B→A [2]	concentration (Mus musculus [3])	half-life [5]	AUC [6]	Cmax [7]	half-life [8]	half-life [9]	AUC [10]	Cmax [11]	half-life [12]	Activity (Mus musculus [4])	Activity (Rattus norvegicus)	IC50 [13]	EC50 (Plasmodium falciparum [14])	EC50 (Plasmodium falciparum [15])	EC50 (Plasmodium falciparum [16])
Cn1cncc1CN1CC(N(Cc2ccccn2)S(=O)(=O)c2ccccn2)Cc2cc(C#N)ccc21 (centres undefined)	1.6 ×10⁻⁶ cm/s	73.3 ×10⁻⁶ cm/s	5.7 µM	–	–	–	–	–	–	–	–	Non-toxic	–	–	–	–	–
Cn1cnc(S(=O)(=O)N(CCn2cccc2)C2Cc3cc(C#N)ccc3N(Cc3cncn3C)C2)c1 (centres undefined)	0.3 ×10⁻⁶ cm/s	53 ×10⁻⁶ cm/s	0.8 µM	–	–	–	–	–	–	–	–	Non-toxic	–	–	–	–	–
Cn1cncc1CN1CC(N(CCn2cccc2)S(=O)(=O)c2ccccn2)Cc2cc(C#N)ccc21 (centres undefined)	12.4 ×10⁻⁶ cm/s	45.5 ×10⁻⁶ cm/s	13.6 µM	4.9 min	15.9 µM·h	13.5 µM	40 min	10.4 min	11.6 µM·h	5.4 µM	62 min	Non-toxic	Non-toxic	–	–	–	–
Cn1cnc(S(=O)(=O)N(CC(=O)NC(C)(C)C)C2Cc3cc(-c4ccccc4)ccc3N(Cc3cncn3C)C2)c1 (centres undefined)	–	–	–	98 min	15.7 µM·h	5 µM	88 min	165 min	13.5 µM·h	4.1 µM	106 min	–	Non-toxic	–	–	–	–
CC(C)COC(=O)N1CCC(CN(C2Cc3cc(C#N)ccc3N(Cc3cncn3C)C2)S(=O)(=O)c2ccccn2)CC1 (centres undefined)	–	–	–	5.1 min	4.67 µM·h	5.4 µM	26 min	18 min	33.8 µM·h	8.4 µM	62 min	–	–	0.7 nM	62 nM	62 nM	62 nM
CC(C)OC(=O)N1CCC(CN(C2Cc3cc(C#N)ccc3N(Cc3cncn3C)C2)S(=O)(=O)c2ccccn2)CC1 (centres undefined)	1 ×10⁻⁶ cm/s	–	–	–	–	–	–	–	10.9 µM·h	4.5 µM	–	Non-toxic	Non-toxic	0.5 nM	16 nM	–	–
Cn1cnc(S(=O)(=O)N(Cc2ccccn2)C2Cc3cc(C#N)ccc3N(Cc3cncn3C)C2)c1 (centres undefined)	0.2 ×10⁻⁶ cm/s	23.9 ×10⁻⁶ cm/s	1 µM	–	–	–	–	–	–	–	–	Non-toxic	–	–	–	–	–
CCOC(=O)N1CCC(CN(C2Cc3cc(C#N)ccc3N(Cc3cncn3C)C2)S(=O)(=O)c2ccccn2)CC1 (centres undefined)	2.6 ×10⁻⁶ cm/s	–	–	–	–	–	–	12 min	–	–	–	Non-toxic	Non-toxic	0.6 nM	55 nM	55 nM	40 nM

Second part, led by results:

Papp A→B [1]	Papp B→A [2]	concentration (Mus musculus [3])	half-life [5]	AUC [6]	Cmax [7]	half-life [8]	half-life [9]	AUC [10]	Cmax [11]	half-life [12]	Structure (SMILES)	Activity (Mus musculus [4])	Activity (Rattus norvegicus)	IC50 [13]	EC50 (Plasmodium falciparum [14])	EC50 (Plasmodium falciparum [15])	EC50 (Plasmodium falciparum [16])
0.2 ×10⁻⁶ cm/s	52.1 ×10⁻⁶ cm/s	1.1 µM	–	–	–	–	–	–	–	–	Cn1cnc(S(=O)(=O)N(Cc2cccc(-n3cccc3)c2)C2Cc3cc(C#N)ccc3N(Cc3cncn3C)C2)c1 (centres undefined)	Non-toxic	–	–	–	–	–
0.7 ×10⁻⁶ cm/s	72.5 ×10⁻⁶ cm/s	3.9 µM	3.4 min	4.55 µM·h	3.9 µM	30 min	16 min	5.42 µM·h	3.4 µM	26 min	Cn1cnc(S(=O)(=O)N(Cc2ccc(C(F)(F)F)o2)C2Cc3cc(C#N)ccc3N(Cc3cncn3C)C2)c1 (centres undefined)	Non-toxic	Non-toxic	–	–	–	–
8 ×10⁻⁶ cm/s	67.1 ×10⁻⁶ cm/s	15 µM	–	–	–	–	–	–	–	–	Cc1noc(C)c1CN(C1Cc2cc(C#N)ccc2N(Cc2cncn2C)C1)S(=O)(=O)c1ccccn1 (centres undefined)	Non-toxic	–	–	–	–	–
0.1 ×10⁻⁶ cm/s	41.9 ×10⁻⁶ cm/s	–	–	–	–	–	–	–	–	–	CC[C@]1(O)C[C@@H]2CN(CCc3c([nH]c4ccccc34)[C@@](C(=O)OC)(c3cc4c(cc3OC)N(C)[C@H]3[C@@](O)(C(=O)OC)[C@H](OC(C)=O)[C@]5(CC)C=CCN6CC[C@]43[C@@H]65)C2)C1 [VINBLASTINE]	–	–	–	–	–	–
0.2 ×10⁻⁶ cm/s	50.1 ×10⁻⁶ cm/s	0.15 µM	–	–	–	–	–	–	–	–	Cn1cncc1CN1CC(N(Cc2ccc(S(C)(=O)=O)cc2)S(=O)(=O)c2ccccn2)Cc2cc(C#N)ccc21 (centres undefined)	Non-toxic	–	–	–	–	–
1 ×10⁻⁶ cm/s	–	–	–	–	–	–	–	10.9 µM·h	4.5 µM	–	Cn1cncc1CN1CC(N(CC2CCN(C(=O)OCc3ccccc3)CC2)S(=O)(=O)c2ccccn2)Cc2cc(C#N)ccc21 (centres undefined)	Non-toxic	Non-toxic	0.5 nM	16 nM	–	–
2.3 ×10⁻⁶ cm/s	12.1 ×10⁻⁶ cm/s	9.8 µM	–	–	–	–	–	–	–	–	Cn1cncc1CN1CC(N(Cc2cccc(-n3cccc3)c2)S(=O)(=O)c2ccccn2)Cc2cc(C#N)ccc21 (centres undefined)	Non-toxic	–	–	–	–	–
